Among the data in the array DNA melting data of Ke et al. (doi:10.1101/2024.01.08.574731) are folding enthalpy and Tm values, retold here.

Series [1] in a line: folding enthalpy; higher = less favourable; fluorescence melt of hairpins on a sequencing array, two-state fit. The following applies: sodium 0.088 M. The procedure, abridged:
(§1)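 Cy3 fluorescence of library hairpins on a sequenced MiSeq flow cell, with annealed Cy3 and quencher oligos, was imaged in 50 mM Na-HEPES pH 8.0, 25 mM NaCl in 2.5 °C steps up to 60 °C. Signals were normalised to pre-quench Cy3 and to control variants. Melting temperature and folding enthalpy came from bootstrapped two-state fits, inverse-variance combined over four replicates. Fitted temperatures were raised by 9.35 °C to match UV melts.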

Series [2] in a line: melting temperature; fluorescence melt of hairpins on a sequencing array, two-state fit, raised by 9.35 °C to match UV melts. The settings on record: sodium 0.088 M. Summed up: as §1

With GTAGCCGGAAACGGCTGC (.(((((....))))).), the folding enthalpy in series [1] was -15.9 kcal/mol. The Tm in series [2] turned out to be 60.9 °C.

As to GTAGCGGAAACGCTAC ((((((....)))))), the folding enthalpy in series [1] is -30.2 kcal/mol. In addition, the Tm in series [2] was 65.3 °C.

As for GTAGCGGGAAACCGTTAC (((.(((....))).))), the folding enthalpy in series [1] was -30.2 kcal/mol. Moreover, in series [2], the Tm came to 47.8 °C.

Turning to GTAGCTGGAAACAACTAC ((((.((....)).)))), the folding enthalpy in series [1] was -27.2 kcal/mol. In addition, the Tm in series [2] is 35.9 °C.

For GTAGCTGGAAACAGCTGC (.(((((....))))).), in series [1], the folding enthalpy was -26.3 kcal/mol. The Tm in series [2] turned out to be 55.2 °C.

As to GTAGCTGGAAACGGTTAC (((.(.(....).).))), in series [1], the folding enthalpy is -18.7 kcal/mol. The Tm in series [2] was 28.9 °C.

For GTAGGAGGAAACCCCTAC (((((.(....).))))), in series [1], the folding enthalpy was -32.4 kcal/mol. Besides, the Tm in series [2] worked out at 38.3 °C.

Turning to GTAGGCGAAAGCCATAC ((((((....))).))), the folding enthalpy in series [1] is -11.2 kcal/mol. In addition, the Tm in series [2] was determined as 43.8 °C.

For the sequence GTAGGCGAAAGCCCATAC ((((((....)))..))), the folding enthalpy in series [1] is -8.87 kcal/mol. In series [2], the Tm worked out at 28.2 °C.

Consider GTAGGCGAAAGCCCTTAC ((((((....)))..))), for which the folding enthalpy in series [1] is -9.27 kcal/mol. The Tm in series [2] came to 37.9 °C.

For the sequence GTAGGCGAAAGCCGATAC ((((((....)))..))), in series [1], the folding enthalpy is -10.1 kcal/mol. Further, the Tm in series [2] is 41.5 °C.

For the sequence GTAGGCGAAAGCCGTAC ((((((....))).))), the folding enthalpy in series [1] is -13 kcal/mol. Further, the Tm in series [2] stood at 57.3 °C.

As for GTAGGCGAAAGCCTGTAC ((((((....)))..))), the folding enthalpy in series [1] was -9.44 kcal/mol. Moreover, the Tm in series [2] came out at 34.6 °C.

On to GTAGGCGGAAACGTCTAC ((((.((....)).)))), for which the folding enthalpy in series [1] is -39.1 kcal/mol. The Tm in series [2] is 53.1 °C.

In the case of GTAGGGGAAACCCTAC ((((((....)))))), the folding enthalpy in series [1] is -36.7 kcal/mol. Further, the Tm in series [2] worked out at 55.4 °C.

Turning to GTAGGGGGAAACCCTTAC (((.(((....))).))), the folding enthalpy in series [1] is -17.4 kcal/mol. Also, the Tm in series [2] was found to be 42 °C.

On to GTAGGTGGAAACACCTAC (((((((....))))))), for which the folding enthalpy in series [1] is -36.7 kcal/mol. Moreover, the Tm in series [2] amounted to 60.5 °C.

As for GTAGTACCGAAAGGTTAC (((..(((....)))))), the folding enthalpy in series [1] was -11.1 kcal/mol. Further, in series [2], the Tm came out at 29.8 °C.

For the sequence GTAGTACGAAAGTATTAC (((.(((....))).))), the folding enthalpy in series [1] is -31.3 kcal/mol. The Tm in series [2] came out at 41.5 °C.

For the sequence GTAGTAGGAAACTACTGC (.(((((....))))).), the folding enthalpy in series [1] was -27.5 kcal/mol. For the same sequence, the Tm in series [2] stood at 45.7 °C.

Regarding GTAGTCCGAAAGGATAC (((.(((....)))))), in series [1], the folding enthalpy is -15.8 kcal/mol. Moreover, the Tm in series [2] was found to be 38 °C.

On to GTAGTCGAAAGACTGTAC ((((((....)))..))), for which the folding enthalpy in series [1] was -13.8 kcal/mol. For the same sequence, the Tm in series [2] came to 32.1 °C.

In the case of GTAGTCGGAAACAACTAC (((((.(....).))))), the folding enthalpy in series [1] is -24.5 kcal/mol. The Tm in series [2] is 33.6 °C.

In the case of GTAGTCGGAAACGACCAC ((.((((....)))).)), in series [1], the folding enthalpy is -14.5 kcal/mol. Further, the Tm in series [2] stood at 37.4 °C.

As for GTAGTCTCGAAAGAGTAC (((..(((....)))))), the folding enthalpy in series [1] was -17.3 kcal/mol. Also, in series [2], the Tm is 31.9 °C.

As for GTAGTGAAAACTAC (((((....))))), the folding enthalpy in series [1] was -22.3 kcal/mol. In addition, the Tm in series [2] turned out to be 45.1 °C.

Take GTAGTGCGAAAGCATAC (((.(((....)))))): the folding enthalpy in series [1] was -12.6 kcal/mol. In addition, the Tm in series [2] was found to be 40.5 °C.

In the case of GTAGTGGGAAACCACTGC (.(((((....))))).), the folding enthalpy in series [1] is -19.4 kcal/mol. Further, the Tm in series [2] was 50.6 °C.

GTAGTGGGAAACCATTGC (.(.(((....))).).): in series [1], the folding enthalpy is -10.3 kcal/mol. For the same sequence, the Tm in series [2] is 24.3 °C.

In the case of GTAGTGGGAAACTACTAC (((((.(....).))))), the folding enthalpy in series [1] was -31.7 kcal/mol. Further, the Tm in series [2] was 47.5 °C.

Take GTAGTTCGAAAGAAGTAC (((.(((....))).))): the folding enthalpy in series [1] is -25 kcal/mol. Also, the Tm in series [2] was 46 °C.

For GTAGTTGGAAACAACTGC (.(((((....))))).), in series [1], the folding enthalpy is -18 kcal/mol. The Tm in series [2] was found to be 47.6 °C.

Regarding GTAGTTGGAAACAATTAC (((.(((....))).))), the folding enthalpy in series [1] was -23.4 kcal/mol. In series [2], the Tm worked out at 34.2 °C.

As for GTAGTTGGAAACGATTAC (((.(.(....).).))), in series [1], the folding enthalpy was -13.7 kcal/mol. The Tm in series [2] was 30.9 °C.

For GTATAAGGAAACTTGTAC (((.(((....))).))), the folding enthalpy in series [1] was -17.1 kcal/mol. For the same sequence, the Tm in series [2] is 31.5 °C.

In the case of GTATACCGAAAGGTCTAC (((.(((....))).))), in series [1], the folding enthalpy is -22.4 kcal/mol. In series [2], the Tm was determined as 40.7 °C.

In the case of GTATACCGAAAGGTGTAC (((.(((....))).))), the folding enthalpy in series [1] was -27.6 kcal/mol. Further, the Tm in series [2] came to 51.6 °C.
